Here are results for twelve molecules from ChEMBL document CHEMBL2331392, “Antiviral phenolic compounds from Arundina gramnifolia” (J Nat Prod, 2013).

The CC50 is the concentration at which the toxic effect on the cells reaches its halfway point. For orientation: EC50 means the concentration at which the effect is half-maximal. By inhibition is commonly meant the drop in the measured response relative to a control, in per cent. The term IC50 denotes the concentration that inhibits the measured activity by half.

≈ marks a conversion by molar mass, not a printed value. Some results are limits rather than exact numbers.

Data set [1] can be described thus: Therapeutic index, ratio of CC50 for human C8166 cells to EC50 for HIV-1 3B infected in human C8166 cells. It counts as cell-based. Particulars: C8166 cells (CC50) and HIV-1 3B infected C8166 cells (EC50). In outline: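 CC50 came from MTT cytotoxicity on C8166 cells. EC50 came from inhibition of HIV-1 cytopathic effect in C8166 cells. Azidothymidine was the positive control. The index is CC50 divided by EC50.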

Data set [2] is described as follows: Cytotoxicity against human C8166 cells assessed as inhibition of cell viability after 3 days by MTT assay. It counts as cell-based. Put shortly: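 C8166 cells tested with the MTT method. Cytotoxicity reported as CC50. Azidothymidine ran alongside as positive control.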
Background: Tetrazolium dyes change colour on reduction, which living cells bring about.

Data set [3] relates to Human immunodeficiency virus 1. In words: Antiviral activity against HIV-1 3B infected in human C8166 cells assessed as inhibition of syncytia formation after 3 days. Particulars: Human immunodeficiency virus 1, 3B, C8166, 72 h. It counts as functional, organism-based.
In data set [4] the test system is Tobacco mosaic virus. The experiment in a line: Antiviral activity against TMV strain U1 infected in compound-pretreated Nicotiana glutinosa leaves assessed as inhibition of viral infection at 20 uM incubated with leaf for 6 hrs prior to viral inoculation. It counts as functional. In outline:
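Protection assay with TMV U1 on tobacco leaves. Leaves were pretreated with compound at 20 μM for 6 h before virus inoculation. Compounds were dissolved in DMSO and diluted with water; a DMSO solution served as negative control and ningnanmycin as positive control. Inhibition rates are mean ± SD, n = 3.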

Data set [5] has as its system Tobacco mosaic virus. The experiment in a line: Antiviral activity against TMV strain U1 infected in Nicotiana glutinosa leaves assessed as decrease in number of local leaf lesions incubated with virus for 30 mins prior to inoculation on leaves measured 3 to 4 days post-viral infection by half-leaf method. It counts as functional, organism-based. Put shortly:
(§1)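 Half-leaf assay on N. glutinosa. TMV U1 was multiplied in N. tabacum cv. K326, purified, and set to 20 mg/mL by UV absorbance at 260 nm. Compounds were dissolved in DMSO and diluted with water. Virus and compound were mixed for 30 min and applied to the left leaf half; the right half got virus plus matched DMSO. Ningnanmycin served as positive control. Three leaf blades per compound. Inhibition % = (C−T)/C×100 from mean local lesion counts.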

Data set [6] relates to Tobacco mosaic virus. The experiment in a line: Antiviral activity against TMV strain U1 infected in Nicotiana glutinosa leaves assessed as decrease in number of local leaf lesions at 20 uM incubated with virus for 30 mins prior to inoculation on leaves measured 3 to 4 days post-viral infection by half-leaf method. It counts as functional. In outline: as §1

In the case of `COc1cc(O)cc2c1-c1c(O)ccc(O)c1C2=O`, the selectivity ratio in data set [1] was 19.3. Also, in data set [2], the CC50 at 72 h was 105 mg/L (≈ 408 µM). Further, in data set [3], the EC50 turned out to be 5.47 mg/L (≈ 21.2 µM). In addition, the inhibition at 20 µM in the data set on Tobacco mosaic virus [4] came to 16.7%; with Tobacco mosaic virus [6] it was 17.4%. Moreover, the IC50 in the data set with Tobacco mosaic virus [5] was 98.3 µM.
On to `COc1cc(O)cc2c1-c1c(O)cc(O)cc1C2=O`, for which the selectivity ratio in data set [1] was found to be 31.8. In addition, the CC50 at 72 h in data set [2] was determined as 86.7 mg/L (≈ 336 µM). Also, in data set [3], the EC50 worked out at 2.73 mg/L (≈ 10.6 µM). Further, in the data set with Tobacco mosaic virus [6], the inhibition at 20 µM turned out to be 7.9%.
As to `COc1ccc(/C=C/Cc2ccc(O)c(OC)c2OC)cc1O` [CANDENATENIN A], the selectivity ratio in data set [1] worked out at 44.3. Besides, the CC50 at 72 h in data set [2] turned out to be 145 mg/L (≈ 459 µM). Moreover, in data set [3], the EC50 worked out at 3.28 mg/L (≈ 10.4 µM). Further, the inhibition at 20 µM in the data set with Tobacco mosaic virus [4] worked out at 24%; in the data set on Tobacco mosaic virus [6], 21.2%. The IC50 in the data set with Tobacco mosaic virus [5] is 70.6 µM.
For the molecule `C/C=C/c1cc(OC)c(OC)cc1C(=O)c1cc(OC)c(OC)c(OC)c1` [GRAMNIPHENOL B], the selectivity ratio in data set [1] amounted to 106. Further, the CC50 at 72 h in data set [2] worked out at 134 mg/L (≈ 361 µM). Besides, in data set [3], the EC50 was 1.27 mg/L (≈ 3.41 µM).
As for `COc1ccc2c(c1)C=C[C@@H](c1ccc(O)c(C(=O)CCO)c1OC)O2` [GRAMNIPHENOL C], the selectivity ratio in data set [1] was determined as 44.3. The CC50 at 72 h in data set [2] was determined as 145 mg/L (≈ 407 µM). For the same molecule, in data set [3], the EC50 worked out at 3.28 mg/L (≈ 9.2 µM). Besides, the inhibition at 20 µM with Tobacco mosaic virus [4] is 56.3%; in the data set with Tobacco mosaic virus [6] it was 48.2%. The IC50 with Tobacco mosaic virus [5] was 20.8 µM.
For the molecule `C=C(C)[C@H](O)COc1cc(OC)c2c(c1)C(=O)c1c(O)ccc(O)c1-2` [GRAMNIPHENOL D], the selectivity ratio in data set [1] was above 137. Also, the CC50 at 72 h in data set [2] was above 200 mg/L. Further, the EC50 in data set [3] was 1.46 mg/L (≈ 4.26 µM). Besides, the inhibition at 20 µM with Tobacco mosaic virus [4] was 11.4%; with Tobacco mosaic virus [6] it was 13.3%. For the same molecule, in the data set with Tobacco mosaic virus [5], the IC50 stood at 129 µM.
Regarding `C=C(C)[C@H](O)COc1cc(OC)c2c(c1)C(=O)c1cc(O)cc(O)c1-2` [GRAMNIPHENOL E], in data set [1], the selectivity ratio was above 127. Besides, the CC50 at 72 h in data set [2] was above 200 mg/L. Besides, the EC50 in data set [3] is 1.58 mg/L (≈ 4.62 µM). Further, the inhibition at 20 µM with Tobacco mosaic virus [6] came out at 7.16%.
With `CC1(C)C=Cc2cc3cc(-c4ccc(O)cc4)oc3cc2O1` [GRAMNIPHENOL F], in data set [1], the selectivity ratio was found to be 19.6. In addition, the CC50 at 72 h in data set [2] came out at 102 mg/L (≈ 351 µM). For the same molecule, in data set [3], the EC50 came out at 5.22 mg/L (≈ 17.9 µM). Further, the inhibition at 20 µM came out at 33.8% in the data set on Tobacco mosaic virus [4] and 35.8% in the data set with Tobacco mosaic virus [6]. In the data set with Tobacco mosaic virus [5], the IC50 worked out at 40.8 µM.
Consider `COc1ccc(-c2cc3cc4c(cc3o2)OC(C)(C)C=C4)cc1` [GRAMNIPHENOL G], for which, in data set [1], the selectivity ratio turned out to be 13.9. Further, the CC50 at 72 h in data set [2] is 88.7 mg/L (≈ 290 µM). For the same molecule, the EC50 in data set [3] came to 6.38 mg/L (≈ 20.8 µM). Further, the values for the inhibition at 20 µM in the data set with Tobacco mosaic virus [4] and in the data set with Tobacco mosaic virus [6] were 36.1% and 32.1%, respectively. Further, in the data set with Tobacco mosaic virus [5], the IC50 was 57.7 µM.
In the case of `Oc1cc(O)cc(-c2cc3ccc(O)cc3o2)c1` [MORACIN M], in data set [1], the selectivity ratio stood at 12.5. In data set [2], the CC50 at 72 h turned out to be 57.4 mg/L (≈ 237 µM). Moreover, the EC50 in data set [3] was 4.59 mg/L (≈ 18.9 µM). For the same molecule, the inhibition at 20 µM stood at 10.2% with Tobacco mosaic virus [4] and 13.2% with Tobacco mosaic virus [6]. Moreover, the IC50 in the data set on Tobacco mosaic virus [5] was determined as 128 µM.
Turning to `CNCC(=O)N[C@@H](CO)C(=O)N[C@H]1[C@H](O)[C@@H](O)[C@H](n2ccc(N)nc2=O)O[C@@H]1C(N)=O` [NINGNANMYCIN], the inhibition at 20 µM with Tobacco mosaic virus [4] amounted to 30%; with Tobacco mosaic virus [6] it was 31.8%. Also, the half-inhibitory concentration (IC50) with Tobacco mosaic virus [5] amounted to 42.2 µM.
As for `Cc1cn([C@H]2C[C@H](N=[N+]=[N-])[C@@H](CO)O2)c(=O)[nH]c1=O` [ZIDOVUDINE], in data set [1], the selectivity ratio was above 5880. Moreover, the CC50 at 72 h in data set [2] is above 200 mg/L.
